Key:
[1] = Metabolic stability in rat liver microsomes assessed as clearance at 1 uM in presence of NADPH at 37 degC incubated for 30 mins; type: ADME; settings: read-out: CLH
Rattus norvegicus [2] = experiment: Effect on locomotor activity in orally dosed Sprague-Dawley rat measured at 10 mins intervals over 2 hrs period; type: ADME, organism-based; settings: in vivo, po
Method in brief: (§1)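 Adult male Sprague-Dawley rats (250–280 g) were first acclimated to the test cage for 60 min. They then received oral doses of 0.1, 0.3, 1 or 3 mg/kg, n = 10. After 1 h they were given PCP 8 mg/kg subcutaneously. Photobeam breaks were collected at 10 min intervals and compiled over 2 h. Groups were compared with vehicle by one-way ANOVA followed by Dunnett's test, and the minimum effective dose was determined.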

[3] = Half life in rat at 2 mg/kg, iv; type: ADME, organism-based; design: dose 2 mg/kg, route intravenous; settings: in vivo
[4] = target: cAMP and cAMP-inhibited cGMP 3',5'-cyclic phosphodiesterase 10A (Homo sapiens, UniProt Q9Y233); experiment: Inhibition of human recombinant PDE10A using cAMP as substrate incubated for 30 mins prior to substrate addition measured after 3 hrs to overnight by IMAP FRET assay
[5] = (§2) AUC in rat at 10 mg/kg, po; type: ADME, organism-based, Plasma; design: dose 10 mg/kg, route oral; settings: plasma
[6] = Volume of distribution at steady state in rat at 2 mg/kg, iv; type: ADME, organism-based; design: dose 2 mg/kg, route intravenous; settings: in vivo, read-out: Vdss
Rattus norvegicus [7] = experiment: Target occupancy of PDE10A in Sprague-Dawley rat striatum measured 1 hr post dosing and 10 mins post iv dosing of tracer by LC-MS/MS method; type: functional, organism-based
Method in brief: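 Sprague-Dawley rats received oral doses of 0.1, 0.3, 1, 3, 10 and 30 mg/kg, n = 4 per dose. Tissue was taken 1 h after dosing and 10 min after IV tracer. Striatal tracer was compared with thalamic tracer by LC-MS/MS. An occupancy EC50 was calculated against total plasma concentration.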

[8] = (§3) Oral bioavailability in rat at 10 mg/kg; type: ADME, organism-based; settings: in vivo
[9] = (§4) AUC in rat at 2 mg/kg, iv; type: ADME, organism-based, Plasma; design: dose 2 mg/kg, route intravenous; settings: plasma
[10] = Clearance in rat at 2 mg/kg, iv; type: ADME, organism-based; design: dose 2 mg/kg, route intravenous; settings: in vivo
Rattus norvegicus [11] = experiment: Reversal of PCP-induced hyperlocomotor activity in Sprague-Dawley rat assessed as effect on locomotor activity administered orally 1 hr before PCP dosing and measured at 10 mins intervals over 2 hrs period; type: functional; settings: po, read-out: MED; method in brief: as §1
[12] = Metabolic stability in human liver microsomes assessed as clearance at 1 uM in presence of NADPH at 37 degC incubated for 30 mins; type: ADME; settings: read-out: CLH
[13] = Half life in rat at 10 mg/kg, po; type: ADME, organism-based; design: dose 10 mg/kg, route oral; settings: in vivo
Rattus norvegicus [14] = experiment: Target occupancy of PDE10A in Sprague-Dawley rat striatum at 10 mg/kg, po administered as single dose measured 1 hr post dosing and 10 mins post iv dosing of tracer by LC-MS/MS method; type: functional
[15] = Half life in dog at 0.5 mg/kg, po; type: ADME, organism-based, Canis lupus familiaris; design: dose 0.5 mg/kg, route oral; settings: in vivo
[16] = Half life in dog at 0.5 mg/kg, iv; type: ADME, organism-based, Canis lupus familiaris; design: dose 0.5 mg/kg, route intravenous; settings: in vivo
[17] = Volume of distribution at steady state in dog at 0.5 mg/kg, iv; type: ADME, organism-based, Canis lupus familiaris; design: dose 0.5 mg/kg, route intravenous; settings: in vivo, read-out: Vdss
[18] = AUC in dog at 0.5 mg/kg, po; type: ADME, organism-based, Canis lupus familiaris; design: dose 0.5 mg/kg, route oral; settings: plasma
[19] = Half life in non-human primates at 0.5 mg/kg, iv; type: ADME, organism-based; design: dose 0.5 mg/kg, route intravenous; settings: monkey, in vivo
[20] = Oral bioavailability in dog at 0.5 mg/kg; type: ADME, organism-based, Canis lupus familiaris; settings: in vivo
[21] = AUC in dog at 0.5 mg/kg, iv; type: ADME, organism-based, Canis lupus familiaris; design: dose 0.5 mg/kg, route intravenous; settings: plasma
Rattus norvegicus [22] = experiment: as §2; type: ADME, organism-based, Plasma; design: dose 10 mg/kg, route oral; settings: in vivo
[23] = Clearance in dog at 0.5 mg/kg, iv; type: ADME, organism-based, Canis lupus familiaris; design: dose 0.5 mg/kg, route intravenous; settings: in vivo
Rattus norvegicus [24] = experiment: as §3; type: ADME, organism-based; settings: in vivo
Rattus norvegicus [25] = experiment: as §4; type: ADME, organism-based, Plasma; design: dose 2 mg/kg, route intravenous; settings: in vivo
[26] = AUC in non-human primates at 0.5 mg/kg, iv; type: ADME, organism-based; design: dose 0.5 mg/kg, route intravenous; settings: monkey, plasma
[27] = Clearance in non-human primates at 0.5 mg/kg, iv; type: ADME, organism-based; design: dose 0.5 mg/kg, route intravenous; settings: monkey, in vivo
[28] = Volume of distribution at steady state in non-human primates at 0.5 mg/kg, iv; type: ADME, organism-based; design: dose 0.5 mg/kg, route intravenous; settings: monkey, in vivo, read-out: Vdss
Phosphodiesterase 1 = Phosphodiesterase 1 (Homo sapiens, UniProt P54750+Q01064+Q14123); experiment: Inhibition of PDE1 (unknown origin); type: protein assay
[29] = Half life in non-human primates at 0.5 mg/kg, po; type: ADME, organism-based; design: dose 0.5 mg/kg, route oral; settings: monkey, in vivo
Phosphodiesterase 8 = Phosphodiesterase 8 (Homo sapiens, UniProt O95263+O60658); experiment: Inhibition of PDE8 (unknown origin); type: protein assay
Phosphodiesterase 7 = Phosphodiesterase 7 (Homo sapiens, UniProt Q13946+Q9NP56); experiment: Inhibition of PDE7 (unknown origin); type: protein assay
[30] = AUC in non-human primates at 0.5 mg/kg, po; type: ADME, organism-based; design: dose 0.5 mg/kg, route oral; settings: monkey, plasma
[31] = target: cGMP-specific 3',5'-cyclic phosphodiesterase (Canis lupus familiaris, UniProt O77746); experiment: Inhibition of PDE5 (unknown origin); design: species or system Homo sapiens
[32] = Oral bioavailability in dog at 1 mg/kg; type: ADME, organism-based, Canis lupus familiaris; settings: in vivo
[33] = Half life in dog at 1 mg/kg, po; type: ADME, organism-based, Canis lupus familiaris; design: dose 1 mg/kg, route oral; settings: in vivo
Phosphodiesterase 6 = experiment: Inhibition of PDE6 (unknown origin); type: protein assay, Homo sapiens
[34] = target: cGMP-dependent 3',5'-cyclic phosphodiesterase (Homo sapiens, UniProt O00408); experiment: Inhibition of PDE2 (unknown origin)
[35] = Oral bioavailability in non-human primates at 0.5 mg/kg; type: ADME, organism-based; settings: monkey, in vivo
Phosphodiesterase 4 = Phosphodiesterase 4 (Homo sapiens, UniProt P27815+Q08499+Q07343+Q08493); experiment: Inhibition of PDE4 (unknown origin); type: protein assay
[36] = target: High affinity cGMP-specific 3',5'-cyclic phosphodiesterase 9A (Homo sapiens, UniProt O76083); experiment: Inhibition of PDE9 (unknown origin)
[37] = target: Dual 3',5'-cyclic-AMP and -GMP phosphodiesterase 11A (Homo sapiens, UniProt Q9HCR9); experiment: Inhibition of PDE11 (unknown origin)
[38] = AUC in dog at 1 mg/kg, po; type: ADME, organism-based, Canis lupus familiaris; design: dose 1 mg/kg, route oral; settings: plasma
Phosphodiesterase 3 = Phosphodiesterase 3 (Homo sapiens, UniProt Q14432+Q13370); experiment: Inhibition of PDE3 (unknown origin); type: protein assay

cAMP and cAMP-inhibited cGMP 3',5'-cyclic phosphodiesterase 10A, sequence (Q9Y233 whole entry): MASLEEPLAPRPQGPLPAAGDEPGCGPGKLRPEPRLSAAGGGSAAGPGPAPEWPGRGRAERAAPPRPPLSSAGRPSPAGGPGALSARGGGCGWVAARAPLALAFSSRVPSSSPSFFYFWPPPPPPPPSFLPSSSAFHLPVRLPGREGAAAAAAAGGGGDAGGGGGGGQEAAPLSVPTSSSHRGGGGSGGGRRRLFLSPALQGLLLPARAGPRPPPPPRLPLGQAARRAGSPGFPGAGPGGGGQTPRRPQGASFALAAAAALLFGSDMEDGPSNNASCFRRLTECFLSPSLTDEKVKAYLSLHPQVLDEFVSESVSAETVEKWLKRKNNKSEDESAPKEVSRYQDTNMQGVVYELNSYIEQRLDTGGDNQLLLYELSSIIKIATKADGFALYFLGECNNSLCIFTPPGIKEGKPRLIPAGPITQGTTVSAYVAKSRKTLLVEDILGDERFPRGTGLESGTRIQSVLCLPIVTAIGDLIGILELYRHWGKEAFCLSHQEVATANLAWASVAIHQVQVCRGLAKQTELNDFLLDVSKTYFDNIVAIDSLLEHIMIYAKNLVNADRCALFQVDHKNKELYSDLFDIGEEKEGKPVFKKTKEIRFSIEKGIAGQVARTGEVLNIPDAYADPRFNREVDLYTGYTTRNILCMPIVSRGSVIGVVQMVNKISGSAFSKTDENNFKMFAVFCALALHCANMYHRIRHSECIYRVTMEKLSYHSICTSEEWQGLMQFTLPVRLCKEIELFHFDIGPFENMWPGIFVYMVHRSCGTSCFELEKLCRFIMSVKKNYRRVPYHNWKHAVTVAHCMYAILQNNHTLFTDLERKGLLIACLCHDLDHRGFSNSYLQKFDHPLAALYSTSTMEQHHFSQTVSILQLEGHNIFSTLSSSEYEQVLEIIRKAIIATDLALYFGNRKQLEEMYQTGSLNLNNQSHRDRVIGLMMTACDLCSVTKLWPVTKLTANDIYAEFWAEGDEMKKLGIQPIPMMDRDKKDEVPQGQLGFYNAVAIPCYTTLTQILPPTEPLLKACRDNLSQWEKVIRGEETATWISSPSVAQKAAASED
cGMP-dependent 3',5'-cyclic phosphodiesterase, sequence (O00408 whole entry): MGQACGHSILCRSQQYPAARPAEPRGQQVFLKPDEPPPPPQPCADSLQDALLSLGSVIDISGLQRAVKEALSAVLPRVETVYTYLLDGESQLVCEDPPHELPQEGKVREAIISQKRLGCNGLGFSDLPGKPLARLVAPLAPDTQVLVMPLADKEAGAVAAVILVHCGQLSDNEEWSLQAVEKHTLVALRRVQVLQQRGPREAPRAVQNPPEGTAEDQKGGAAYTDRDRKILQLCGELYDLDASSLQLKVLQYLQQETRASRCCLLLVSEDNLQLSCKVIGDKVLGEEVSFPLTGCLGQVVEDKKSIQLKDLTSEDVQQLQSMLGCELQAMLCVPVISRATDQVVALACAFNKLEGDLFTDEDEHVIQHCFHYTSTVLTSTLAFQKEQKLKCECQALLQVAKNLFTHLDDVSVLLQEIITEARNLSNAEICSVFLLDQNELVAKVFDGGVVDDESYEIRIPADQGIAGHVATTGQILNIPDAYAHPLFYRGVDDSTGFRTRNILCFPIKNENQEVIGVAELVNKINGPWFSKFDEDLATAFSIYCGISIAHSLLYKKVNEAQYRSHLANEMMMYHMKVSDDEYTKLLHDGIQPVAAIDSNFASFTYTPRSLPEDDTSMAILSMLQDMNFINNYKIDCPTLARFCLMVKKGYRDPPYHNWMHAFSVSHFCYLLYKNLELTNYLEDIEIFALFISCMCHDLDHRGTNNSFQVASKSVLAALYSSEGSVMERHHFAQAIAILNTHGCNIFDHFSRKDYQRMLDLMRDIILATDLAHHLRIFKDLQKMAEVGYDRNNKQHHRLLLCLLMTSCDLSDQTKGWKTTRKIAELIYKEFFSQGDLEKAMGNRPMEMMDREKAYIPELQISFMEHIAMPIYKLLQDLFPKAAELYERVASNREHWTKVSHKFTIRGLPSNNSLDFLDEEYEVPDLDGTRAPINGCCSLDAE
High affinity cGMP-specific 3',5'-cyclic phosphodiesterase 9A, sequence (O76083 whole entry): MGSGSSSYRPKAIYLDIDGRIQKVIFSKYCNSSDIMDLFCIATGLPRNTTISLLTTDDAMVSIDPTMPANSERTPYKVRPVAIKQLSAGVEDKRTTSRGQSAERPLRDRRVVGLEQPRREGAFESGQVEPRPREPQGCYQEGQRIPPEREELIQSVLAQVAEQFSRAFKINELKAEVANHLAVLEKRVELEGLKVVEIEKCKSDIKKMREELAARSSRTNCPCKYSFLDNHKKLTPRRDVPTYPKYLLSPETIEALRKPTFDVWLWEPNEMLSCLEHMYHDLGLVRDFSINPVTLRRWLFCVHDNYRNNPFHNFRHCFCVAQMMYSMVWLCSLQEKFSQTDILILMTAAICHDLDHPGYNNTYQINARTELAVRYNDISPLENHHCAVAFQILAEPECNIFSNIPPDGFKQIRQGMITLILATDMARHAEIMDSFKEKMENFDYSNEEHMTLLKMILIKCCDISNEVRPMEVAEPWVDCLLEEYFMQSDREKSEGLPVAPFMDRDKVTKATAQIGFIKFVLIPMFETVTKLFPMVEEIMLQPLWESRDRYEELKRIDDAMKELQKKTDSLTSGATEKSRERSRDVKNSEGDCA
Dual 3',5'-cyclic-AMP and -GMP phosphodiesterase 11A, sequence (Q9HCR9 whole entry): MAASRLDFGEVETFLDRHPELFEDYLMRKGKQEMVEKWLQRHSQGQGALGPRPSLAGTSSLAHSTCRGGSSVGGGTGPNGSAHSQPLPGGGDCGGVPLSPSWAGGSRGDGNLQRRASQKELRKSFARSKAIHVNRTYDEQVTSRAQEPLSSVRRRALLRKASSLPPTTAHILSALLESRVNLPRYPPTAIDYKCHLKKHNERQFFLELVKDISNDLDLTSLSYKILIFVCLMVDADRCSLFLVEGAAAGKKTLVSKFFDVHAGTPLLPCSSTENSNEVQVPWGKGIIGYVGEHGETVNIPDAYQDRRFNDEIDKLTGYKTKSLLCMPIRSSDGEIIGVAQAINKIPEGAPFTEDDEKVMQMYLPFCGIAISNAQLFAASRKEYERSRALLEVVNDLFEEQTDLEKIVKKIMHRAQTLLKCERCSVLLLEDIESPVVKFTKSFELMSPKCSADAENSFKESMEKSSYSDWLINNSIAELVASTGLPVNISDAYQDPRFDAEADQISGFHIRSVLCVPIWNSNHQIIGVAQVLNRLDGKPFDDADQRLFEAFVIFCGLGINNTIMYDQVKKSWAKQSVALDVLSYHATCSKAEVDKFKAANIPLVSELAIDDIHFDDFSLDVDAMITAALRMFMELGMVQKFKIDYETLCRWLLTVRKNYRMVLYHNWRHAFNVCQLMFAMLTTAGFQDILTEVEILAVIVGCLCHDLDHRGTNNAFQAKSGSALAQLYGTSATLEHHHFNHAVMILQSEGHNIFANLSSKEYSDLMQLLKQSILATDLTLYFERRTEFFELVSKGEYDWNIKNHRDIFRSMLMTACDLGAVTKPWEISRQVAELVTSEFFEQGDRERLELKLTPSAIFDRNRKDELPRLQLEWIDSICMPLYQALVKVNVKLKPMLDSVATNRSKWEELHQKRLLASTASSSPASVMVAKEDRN

Row | SMILES | microsomal CLint at 1 µM [1] | Activity (Rattus norvegicus [2]) | half-life [3] | IC50 [4] | AUC [5] | Vd [6] | EC50 (Rattus norvegicus [7]) | Occ (Rattus norvegicus [7]) | bioavailability [8] | AUC [9] | clearance [10] | minimal effective dose (Rattus norvegicus [11]) | microsomal CLint at 1 µM [12] | half-life [13] | Occ (Rattus norvegicus [14]) | half-life [16] | Vd [17] | half-life [19] | AUC [21] | clearance [23] | other results
1 | O=C(c1ccc(Oc2nccnc2C2CCOCC2)cc1)c1nc2ccccc2[nH]1 | 119 µL/min/mg | Non-toxic | 4.26 h | 0.8 nM | 7.93 µM·h | 2.27 L/kg | 117 nM | Dose-dependent effect | 22% | 7.75 µM·h | 10.3 mL/min/kg | 1 mg/kg | 50 µL/min/mg | 3.99 h | 91% |  |  |  |  |  | 
2 | O=C(c1ccc(Oc2ncccc2C2CCOCC2)cc1)c1nc2ccccc2[nH]1 | > 399 µL/min/mg |  |  |  |  |  |  |  |  |  |  |  | 100 µL/min/mg |  | 69.2% |  |  |  |  |  | 
3 | CC(=O)N1CCC(c2cccnc2Oc2ccc(C(=O)c3nc4ccccc4[nH]3)cc2)CC1 | 463 µL/min/mg | Non-toxic | 23.1 h | 0.1 nM |  | 31.2 L/kg | 965 nM | Dose-dependent effect |  |  | 50.5 mL/min/kg | 0.3 mg/kg | 29 µL/min/mg | 1.72 h | 86.5% | 7.41 h | 0.5 L/kg | 1.26 h | 21.5 µM·h | 0.867 mL/min/kg | half-life [15]: 5.07 h; AUC [18]: 9.59 µM·h; bioavailability [20]: 45%; AUC (Rattus norvegicus [22]): 5.07 µM·h; F (Rattus norvegicus [24]): 63%; AUC (Rattus norvegicus [25]): 1.62 µM·h; AUC [26]: 1.61 µM·h; clearance [27]: 13.7 mL/min/kg; Vd [28]: 1.62 L/kg
4 | CC(=O)N1CCC(c2nccnc2Oc2ccc(C(=O)c3nc4ccccc4[nH]3)cc2)CC1 | 41 µL/min/mg | Non-toxic | 3.16 h | 0.1 nM | 19.8 µM·h | 0.81 L/kg | 711 nM | Dose-dependent effect | 49% | 8.31 µM·h | 9 mL/min/kg | 0.3 mg/kg | 20 µL/min/mg | 3.35 h | 86.3% | 6.89 h | 0.77 L/kg | 1.09 h | 13.7 µM·h | 1.23 mL/min/kg | IC50 (Phosphodiesterase 1): > 30000 nM; half-life [29]: 2.48 h; IC50 (Phosphodiesterase 8): > 30000 nM; IC50 (Phosphodiesterase 7): > 30000 nM; AUC [30]: 2.4 µM·h; IC50 [31]: > 30000 nM; bioavailability [32]: 72%; half-life [33]: 11 h; IC50 (Phosphodiesterase 6): > 30000 nM; IC50 [34]: > 30000 nM; bioavailability [35]: 71%; IC50 (Phosphodiesterase 4): > 30000 nM; AUC [26]: 3.41 µM·h; IC50 [36]: > 30000 nM; IC50 [37]: > 30000 nM; AUC [38]: 16.9 µM·h; IC50 (Phosphodiesterase 3): > 30000 nM; clearance [27]: 5.67 mL/min/kg; Vd [28]: 0.83 L/kg
